Experimental data reported in ChEMBL document CHEMBL2384924, “Antagonists for the orphan G-protein-coupled receptor GPR55 based on a coumarin scaffold” (J Med Chem, 2013).
Active and inactive are the calls of the source. The rule behind the calls is not given here.

Assays:
[1] = molecular target: T1, G-protein coupled receptor 55 (Homo sapiens, UniProt Q9Y2T6); assay: Agonist activity at human GPR55 transfected in CHO cells at 10 uM after 90 mins by beta-arrestin translocation assay; format: cell-based
T1 sequence (Q9Y2T6 whole entry, the tested form may be a part): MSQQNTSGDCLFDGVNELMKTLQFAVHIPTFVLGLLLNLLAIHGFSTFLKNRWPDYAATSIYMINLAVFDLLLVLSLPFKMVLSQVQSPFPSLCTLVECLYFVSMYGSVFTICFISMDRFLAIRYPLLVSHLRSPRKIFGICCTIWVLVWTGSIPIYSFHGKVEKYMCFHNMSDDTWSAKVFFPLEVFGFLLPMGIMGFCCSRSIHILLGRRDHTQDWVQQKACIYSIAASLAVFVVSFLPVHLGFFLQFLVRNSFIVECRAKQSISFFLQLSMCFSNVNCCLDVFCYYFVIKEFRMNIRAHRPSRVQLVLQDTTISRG
In short: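 CHO cells stably expressing human GPR55 (β-galactosidase fragment complementation) were seeded at 20,000 cells/well in Opti-MEM with 2% FCS for 24 h at 37°C. Compound was diluted in PBS with 10% DMSO and 0.1% BSA, screened at 10 µM and incubated 90 min at 37°C. Galacton-Star/Emerald-II/lysis buffer (1:5:19) was added for 60 min at RT, then luminescence was read. Response is relative to 1 µM LPI (100%).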

[2] = molecular target: T1, G-protein coupled receptor 55; assay: Antagonist activity at human GPR55 transfected in CHO cells assessed as inhibition of LPI-induced beta-arrestin recruitment at 10 uM incubated 60 mins prior to LPI addition by beta-arrestin translocation assay; format: cell-based; parameters: scale not given: the % may be the effect or the level left
In short: (§1)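 CHO cells stably expressing human GPR55 were seeded at 20,000 cells/well for 24 h at 37°C. Compound in PBS/10% DMSO/0.1% BSA was added 60 min before 1 µM LPI. Galacton-Star/Emerald-II/lysis buffer (pH 8) was applied for 60 min at RT, with luminescence read-out. Screening was at 10 µM (% inhibition). IC50 was measured where inhibition exceeded 60%. Three independent experiments in duplicate.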

[3] = molecular target: T1, G-protein coupled receptor 55; assay: Antagonist activity at human GPR55 transfected in CHO cells assessed as inhibition of LPI-induced beta-arrestin recruitment incubated 60 mins prior to LPI addition by beta-arrestin translocation assay; format: cell-based; in short: as §1
[4] = molecular target: T2, N-arachidonyl glycine receptor (Homo sapiens) (UniProt Q14330); assay: Antagonist activity at human GPR18 transfected in CHO cells assessed as delta9-THC-induced beta-arrestin recruitment at 10 uM incubated 60 mins prior to delta9-THC addition by beta-arrestin translocation assay; format: cell-based; parameters: scale not given: the % may be the effect or the level left
T2 sequence (whole entry): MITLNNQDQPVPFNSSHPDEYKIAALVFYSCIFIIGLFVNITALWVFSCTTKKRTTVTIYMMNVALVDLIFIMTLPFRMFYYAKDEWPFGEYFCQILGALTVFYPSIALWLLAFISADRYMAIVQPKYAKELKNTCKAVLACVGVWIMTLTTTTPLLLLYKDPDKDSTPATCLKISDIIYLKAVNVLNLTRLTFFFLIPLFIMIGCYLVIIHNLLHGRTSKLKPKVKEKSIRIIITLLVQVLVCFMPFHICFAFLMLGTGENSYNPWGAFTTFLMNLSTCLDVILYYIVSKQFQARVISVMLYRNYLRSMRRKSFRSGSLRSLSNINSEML
In short: (§2)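 CHO cells stably expressing human GPR18 were seeded at 20,000 cells/well for 24 h at 37°C. Compound in PBS/10% DMSO/0.1% BSA was added 60 min before the GPR18 agonist 3 at 10 µM. The supplier's detection reagent was used, and luminescence was read after 60 min at RT. Screening was at 10 µM (% inhibition); IC50 from concentration-inhibition curves. Three independent experiments in duplicate.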

[5] = molecular target: T3, N-arachidonyl glycine receptor (Homo sapiens, UniProt Q14330); assay: Antagonist activity at human GPR18 transfected in CHO cells assessed as delta9-THC-induced beta-arrestin recruitment incubated 60 mins prior to delta9-THC addition by beta-arrestin translocation assay; format: cell-based; in short: as §2
T3 sequence (Q14330 whole entry): T2 sequence (whole entry)

[6] = molecular target: Cannabinoid receptor 2 (Homo sapiens, UniProt P34972); assay: Displacement of [3H]-CP55,940 from human CB2 receptor transfected in CHOK1 cells; format: cell-based, CHO-K1
Sequence of Cannabinoid receptor 2 (P34972 whole entry): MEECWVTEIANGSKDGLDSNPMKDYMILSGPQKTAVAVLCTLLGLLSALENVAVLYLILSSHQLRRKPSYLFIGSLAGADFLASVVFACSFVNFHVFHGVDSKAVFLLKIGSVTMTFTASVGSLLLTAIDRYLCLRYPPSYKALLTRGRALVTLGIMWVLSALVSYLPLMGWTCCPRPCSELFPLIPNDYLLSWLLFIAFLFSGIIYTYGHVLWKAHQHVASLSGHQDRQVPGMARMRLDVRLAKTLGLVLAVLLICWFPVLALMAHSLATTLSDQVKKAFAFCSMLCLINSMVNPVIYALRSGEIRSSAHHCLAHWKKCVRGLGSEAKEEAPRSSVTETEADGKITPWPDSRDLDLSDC
In short: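 CHO cells stably expressing human CB2 supplied the membranes, 1 µg protein per vial. Compounds were screened at 10 µM, and full competition curves were run where inhibition was about 50% or more. Three independent experiments in duplicate.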

[7] = molecular target: Cannabinoid receptor 1 (Homo sapiens, UniProt P21554); assay: Displacement of [3H]-CP55,940 from human CB1 receptor transfected in CHOK1 cells; format: cell-based, CHO-K1
Sequence of Cannabinoid receptor 1 (P21554 whole entry): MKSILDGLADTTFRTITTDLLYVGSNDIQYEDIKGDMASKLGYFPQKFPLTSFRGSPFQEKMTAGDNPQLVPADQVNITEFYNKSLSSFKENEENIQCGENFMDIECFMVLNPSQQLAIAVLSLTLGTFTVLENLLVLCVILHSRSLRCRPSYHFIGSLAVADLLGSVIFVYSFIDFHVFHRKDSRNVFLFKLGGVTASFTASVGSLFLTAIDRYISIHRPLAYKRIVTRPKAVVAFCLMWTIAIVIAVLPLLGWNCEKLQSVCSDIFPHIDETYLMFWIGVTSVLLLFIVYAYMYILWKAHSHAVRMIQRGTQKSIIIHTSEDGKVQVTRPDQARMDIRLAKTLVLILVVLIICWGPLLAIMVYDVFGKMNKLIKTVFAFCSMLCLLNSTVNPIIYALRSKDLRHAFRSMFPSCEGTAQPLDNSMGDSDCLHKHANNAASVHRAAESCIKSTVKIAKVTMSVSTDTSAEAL

SMILES | Activity [1] | Activity [2] [%] | IC50 [3] [µM] | Activity [4] [%] | IC50 [5] [µM] | Ki [6] [µM] | Ki [7] [µM]
CCCCCc1cc(O)c2cc(Cc3ccccc3O)c(=O)oc2c1 | inactive | 37 | > 10 |  |  |  | 
COc1cccc(Cc2cc3c(OC)cc(CBr)cc3oc2=O)c1 | inactive | 18 | > 10 |  |  |  | 
CCCCCc1cc(O)c2cc(Cc3cccc(C)c3)c(=O)oc2c1 | inactive | 19 | > 10 |  |  |  | 
CCCCCc1cc(OC)c2cc(Cc3ccc(F)cc3)c(=O)oc2c1 | inactive | 57 | 10 |  |  |  | 
CCCCCc1cc(O)c2cc(Cc3cccc(Cl)c3)c(=O)oc2c1 | inactive | 30 | > 10 |  |  |  | 
O=c1oc2cccc(O)c2cc1Cc1ccccc1 | inactive | 6 | > 10 |  |  |  | 
CCCCCc1cc(OC)c2cc(Cc3cccc(C)c3)c(=O)oc2c1 | inactive | 27 | > 10 |  |  |  | 
CCCCCc1cc(O)c2cc(Cc3ccccc3C)c(=O)oc2c1 | inactive | 19 | > 10 | 10 | > 10 |  | 
O=c1oc2ccc3ccccc3c2cc1Cc1ccccc1 | inactive |  | 2.81 |  |  |  | 
CCCCCc1cc(OC)c2cc(Cc3cc(C)c(OC)c(C)c3)c(=O)oc2c1 | inactive | 44 | > 10 |  |  |  | 
CCCCCCC(C)(C)c1ccc([C@@H]2C[C@H](O)CC[C@H]2CCCO)c(O)c1 [CP-55940] |  |  |  |  | 5.99 |  | 
COc1ccc2oc(=O)c(Cc3ccccc3)cc2c1 | inactive | 54 | 10 |  |  |  | 
COc1c(C)c(C)c2oc(=O)c(Cc3ccccc3C)cc2c1C | inactive |  | 7.69 | 33 | > 10 | 0.66 | 7.86
CCCCC1(c2cc(OC)c3cc(Cc4ccccc4OC)c(=O)oc3c2)CCCC1 | inactive | 30 | > 10 | 25 | > 10 |  | 
Cc1ccc(Cc2cc3c(O)cc(C)cc3oc2=O)cc1 | inactive | 42 | > 10 |  |  |  | 
O=c1oc2ccc(I)cc2cc1Cc1ccccc1 | inactive | 46 | > 10 |  |  |  | 
COc1ccc2cc(Cc3ccccc3)c(=O)oc2c1 | inactive | 53 | 10 |  |  |  | 
COc1cc(Br)cc2cc(C)c(=O)oc12 | inactive | 16 | > 10 |  |  |  | 
CCCCCCC(C)(C)c1cc(OC)c2cc(Cc3ccccc3)c(=O)oc2c1 | inactive | 51 | 10 | 31 | > 10 |  | 
COc1ccc2oc(=O)c(C)cc2c1 | inactive | 13 | > 10 |  |  |  | 

SMILES | Activity [1] | Activity [2] [%] | IC50 [3] [µM] | Activity [4] [%] | IC50 [5] [µM] | Ki [6] [µM] | Ki [7] [µM]
CCCCCc1cc(OC)c2cc(Cc3ccccc3Cl)c(=O)oc2c1 | inactive |  | 9 | 25 | > 10 |  | 
COc1cccc2oc(=O)c(Cc3ccccc3)cc12 | inactive | 43 | > 10 |  |  |  | 
COc1ccc2cc(C)c(=O)oc2c1 | inactive | 25 | > 10 |  |  |  | 
COc1cccc2cc(C)c(=O)oc12 | inactive | 7 | > 10 |  |  |  | 
COc1ccc(Br)c2oc(=O)c(Cc3ccccc3)cc12 | inactive | 2 | > 10 |  |  |  | 
Cc1cc2c(ccc3ccccc32)oc1=O | inactive | 28 | > 10 |  |  |  | 
CCCCCc1cc(O)c2cc(Cc3ccccc3Cl)c(=O)oc2c1 | inactive | 0 | > 10 | 0 | > 10 |  | 
CCCCCCC(C)(C)c1cc(OC)c2cc(Cc3ccccc3OC)c(=O)oc2c1 | inactive | 25 | > 10 | 26 | > 10 |  | 
CCCCCc1cc(O)c2cc(Cc3ccccc3)c(=O)oc2c1 | inactive | 0 | > 10 |  |  |  | 
COc1cccc(Cc2cc3c(OC)cc(CO)cc3oc2=O)c1 | inactive | 13 | > 10 |  |  |  | 
Cc1cc2cc(Cl)cc(Br)c2oc1=O | inactive | 45 | > 10 |  |  |  | 
CCCCCc1cc(OC)c2cc(Cc3ccccc3)c(=O)oc2c1 | inactive | 36 | > 10 |  |  |  | 
COc1cccc2cc(Cc3ccccc3)c(=O)oc12 | inactive | 5 | > 10 |  |  |  | 
CCCCCc1cc(OC)c2cc(Cc3cccc(Cl)c3)c(=O)oc2c1 | inactive | 36 | > 10 |  |  |  | 
COc1cccc(Cc2cc3c(OC)cccc3oc2=O)c1 | inactive | 54 | 10 |  |  |  | 
COc1ccccc1Cc1cc2c(C)c(OC)c(C)c(C)c2oc1=O | inactive |  | 0.981 | 27 | > 10 | 0.338 | 3.66
Cc1cc(O)c2cc(Cc3ccccc3C)c(=O)oc2c1 | inactive | 45 | > 10 |  |  |  | 
O=c1oc2ccccc2cc1Cc1ccccc1 | inactive | 28 | > 10 |  |  |  | 
Cc1cc2cc(I)ccc2oc1=O | inactive | 40 | > 10 |  |  |  | 
